Results reported in ChEMBL document CHEMBL1759933, “Synthesis, human monoamine oxidase inhibitory activity and molecular docking studies of 3-heteroarylcoumarin derivatives” (Eur J Med Chem, 2011).
pIC50: −log10 of the molar value.

Key:
[1] = target: T1, Amine oxidase [flavin-containing] A (Homo sapiens, UniProt P21397); assay: Inhibition of human recombinant MAO-A expressed in BTI-TN-5B1-4 cells assessed as H2O2 production using para-tyramine substrate at 100 uM by fluorimetric method; type: cell-based; conditions: bti-tn-5b1-4, 100 µM
T1 sequence (P21397 whole entry): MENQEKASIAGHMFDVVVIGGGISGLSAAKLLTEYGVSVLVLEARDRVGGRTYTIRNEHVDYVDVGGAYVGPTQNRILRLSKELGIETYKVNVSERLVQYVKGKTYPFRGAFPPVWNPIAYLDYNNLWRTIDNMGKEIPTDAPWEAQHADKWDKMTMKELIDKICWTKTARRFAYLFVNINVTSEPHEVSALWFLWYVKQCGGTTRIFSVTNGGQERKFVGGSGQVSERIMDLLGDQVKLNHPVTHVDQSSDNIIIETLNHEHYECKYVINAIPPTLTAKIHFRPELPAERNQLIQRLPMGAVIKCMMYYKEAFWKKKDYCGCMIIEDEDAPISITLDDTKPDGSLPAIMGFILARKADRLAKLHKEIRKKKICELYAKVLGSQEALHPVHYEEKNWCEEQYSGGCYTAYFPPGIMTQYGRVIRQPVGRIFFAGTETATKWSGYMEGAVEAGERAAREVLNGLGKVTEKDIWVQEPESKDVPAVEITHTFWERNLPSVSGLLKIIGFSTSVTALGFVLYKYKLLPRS

[2] = target: T2, Amine oxidase [flavin-containing] B (Homo sapiens, UniProt P27338); assay: Inhibition of human recombinant MAO-B expressed in BTI-TN-5B1-4 cells assessed as H2O2 production using para-tyramine substrate at 100 uM by fluorimetric method; type: cell-based; conditions: bti-tn-5b1-4, 100 µM
T2 sequence (P27338 whole entry): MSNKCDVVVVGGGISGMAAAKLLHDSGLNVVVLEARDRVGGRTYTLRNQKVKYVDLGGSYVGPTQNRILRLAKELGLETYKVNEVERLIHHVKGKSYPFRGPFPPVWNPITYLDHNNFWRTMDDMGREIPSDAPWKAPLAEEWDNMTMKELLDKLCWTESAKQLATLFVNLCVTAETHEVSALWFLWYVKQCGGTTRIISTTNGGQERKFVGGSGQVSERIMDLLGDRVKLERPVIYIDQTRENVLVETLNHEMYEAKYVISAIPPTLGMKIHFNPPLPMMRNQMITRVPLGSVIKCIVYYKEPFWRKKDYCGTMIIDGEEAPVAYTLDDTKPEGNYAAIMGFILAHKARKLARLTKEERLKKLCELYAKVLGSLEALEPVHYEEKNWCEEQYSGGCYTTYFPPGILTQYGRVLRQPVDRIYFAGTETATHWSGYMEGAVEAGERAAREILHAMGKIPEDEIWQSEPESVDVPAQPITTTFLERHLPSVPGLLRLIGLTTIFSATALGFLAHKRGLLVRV

[3] = organism: Homo sapiens; assay: Selectivity index, ratio of IC50 for human recombinant MAO-A to IC50 for human recombinant MAO-B
Summary of the method: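 SI is IC50(hMAO-A)/IC50(hMAO-B), from IC50s measured by Amplex Red/HRP fluorimetry of p-tyramine-driven H2O2 with baculovirus-expressed human isoforms (mean of five experiments each). Where no MAO-A IC50 was reached, the highest concentration tested was taken as that IC50.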

[4] = target: T2, Amine oxidase [flavin-containing] B; assay: Inhibition of human recombinant MAO-B expressed in BTI-TN-5B1-4 cells assessed as H2O2 production using para-tyramine substrate by fluorimetric method; type: cell-based
[5] = target: T1, Amine oxidase [flavin-containing] A; assay: Inhibition of human recombinant MAO-A expressed in BTI-TN-5B1-4 cells assessed as H2O2 production using para-tyramine substrate by fluorimetric method; type: cell-based

| Compound | inhibition (INH) [1] | inhibition (INH) [2] | Ratio IC50 [3] | pIC50 [4] | pIC50 [5] |
| --- | --- | --- | --- | --- | --- |
| COc1cc(OC)c2cc(-c3cccs3)c(=O)oc2c1 | Not Active | Not Active | – | – | – |
| COc1ccc2oc(=O)c(-c3cccs3)cc2c1 | Not Active | – | > 158 | 6.20 | – |
| COc1cc(OC)c2cc(-c3c[nH]c4ccccc34)c(=O)oc2c1 | Not Active | Not Active | – | – | – |
| O=c1oc2ccccc2cc1-c1c[nH]c2ccccc12 | Not Active | – | > 52 | 5.72 | – |
| COc1ccc2cc(-c3cccs3)c(=O)oc2c1 | Not Active | – | > 380 | 6.58 | – |
| COc1ccc2oc(=O)c(-c3c[nH]c4ccccc34)cc2c1 | Not Active | Not Active | – | – | – |
| COc1ccc2cc(-c3c[nH]c4ccccc34)c(=O)oc2c1 | – | – | > 210 | 7.34 | 5.01 |
| COc1cc(OC)c2cc(-c3ccsc3)c(=O)oc2c1 | Not Active | Not Active | – | – | – |

The next lines start with the values.

| inhibition (INH) [1] | inhibition (INH) [2] | Ratio IC50 [3] | pIC50 [4] | pIC50 [5] | Compound |
| --- | --- | --- | --- | --- | --- |
| Not Active | – | > 15 | 5.20 | – | O=c1oc2ccccc2cc1-c1cccs1 |
| – | – | > 75 | 7.25 | 5.38 | COc1ccc2cc(-c3ccsc3)c(=O)oc2c1 |
| Not Active | – | > 428 | 6.63 | – | COc1ccc2oc(=O)c(-c3ccsc3)cc2c1 |
| Not Active | – | > 7.5 | 4.88 | – | O=c1oc2ccccc2cc1-c1ccsc1 |
